Test results reported in ChEMBL document CHEMBL1149070, “Isolation of antirhinoviral sesquiterpenes from ginger (Zingiber officinale)” (J Nat Prod, 1994).

Key:
rhinovirus A1B = assay: Antiviral activity against Rhinovirus 1B infected in human HeLa cells assessed as reduction in plaque formation per plate after 72 hrs; format: functional, organism-based, Human rhinovirus 1B; parameters: ED50: unit: ug/plate
How it was run: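 M-HeLa cells were seeded at 10⁶ per plate in MEM with 10% FCS and grown to confluence overnight. They were infected with RV1B at 100-200 pfu/plate for 1 h. Excess virus was replaced with an agarose overlay (MEM, FCS, tryptose broth) holding serial doubling dilutions from EtOH, final EtOH ≤1%. Plates ran 72 h at 33°, then were formol-saline fixed and methyl violet stained.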

HeLa [1] = assay: Cytotoxicity against human HeLa cells upto 20 ug/plate; format: cell-based
How it was run: (§1)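 Cytotoxicity was judged in the plaque-assay plates: confluent M-HeLa monolayers under agarose overlay with sample added from EtOH doubling dilutions (≤1% EtOH), 72 h at 33°, then formol-saline fixed and methyl violet stained. Monolayers were inspected for cell destruction, altered appearance or thinning relative to cell controls (no virus, no sample) and virus controls, up to the top plate concentration.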

HeLa [2] = assay: Cytotoxicity against human HeLa cells upto 1.35 ug/plate; format: cell-based; how it was run: as §1

**Q.** C=C(CCC=C(C)C)[C@H]1CC=C(C)CC1 was tested. Which ED50 (rhinovirus A1B) did it give?
**A.** 14.3 µg

**Q.** What about the Activity (HeLa [1]) of the same molecule?
**A.** Non-toxic

**Q.** How did the ED50 (rhinovirus A1B) turn out when CC(C)=CCC[C@@H](C)c1ccc(C)cc1 was run?
**A.** 20.4 µg

**Q.** What about the Activity (HeLa [1]) of the same molecule?
**A.** Non-toxic

**Q.** C=C1C=C[C@H]([C@H](C)CCC=C(C)C)CC1 was tested. Which ED50 (rhinovirus A1B) did it give?
**A.** 0.9 µg

**Q.** And the IC50 (rhinovirus A1B; Rhinovirus A, HeLa, 72 h)?
**A.** 440 nM

**Q.** And the Activity (HeLa [1])?
**A.** Non-toxic

**Q.** CC(C)=CCC[C@@H](C)[C@H]1C=CC(C)=CC1 was tested. Which ED50 (rhinovirus A1B) did it give?
**A.** 1.9 µg

**Q.** And the Activity (HeLa [1])?
**A.** Non-toxic

**Q.** c1ccc(C2CCc3ccccc3O2)cc1 (stereo unspecified) [FLAVANE] was tested. Which ED50 (rhinovirus A1B) did it give?
**A.** 0.27 µg

**Q.** And the Activity (HeLa [2])?
**A.** Non-toxic
